# From PubChem BioAssay
# NPY Y2 blocker = antagonists of human neuropeptide Y receptor Y2; NPY-Y2 expressing cells, antagonist mode; 140,000 tested, 0.99% active; inhibition, % at 2.7 µM; AID 793; P49146; in the data active means inhibition above about 17%;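 further: 0% = vehicle with agonist challenge and 100% = reference antagonist with challenge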
# Hsp70 act = switches on Hsp70 transcription; HeLa Hsp70 promoter luciferase reporter, luminescence; scaled: vehicle 0, proteasome-inhibitor control 100%; activation, % at 10 µM; 200,000 tested, 0.04% active; AID 1203;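 active means activation above the mean across all tested compounds plus 3 SD, cutoff set per campaign, cut at about 5.5% in these data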;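 further: 100% = MG132 at 30 µM as the positive control and 0% = DMSO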
# NPY-Y2 PAM-ag = potentiates or activates human NPY-Y2 receptor; P49146; cells expressing NPY-Y2, potentiator/agonist read-out; activation, % at 3.6 µM; 220,000 tested, 0.45% active; AID 1359; in the data active means activation above about 27%;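 further: cells stimulated with NPY near EC25 plus isoproterenol at EC100; 0% = vehicle plus submaximal agonist and 100% = vehicle plus saturating agonist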
# NPY-Y1 antag = antagonists of human neuropeptide Y receptor Y1; P25929; HEK293-CNG Y1 cells, membrane potential fluorescence; NPY at EC95, then isoproterenol; inhibition, % at 3.6 µM; 200,000 tested, 1% active;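 active means inhibition above the campaign mean inhibition of all tested compounds plus 3 SD, cut at about 20% in these data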;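 further: 0% = DMSO wells given NPY plus isoproterenol and 100% = isoproterenol alone without NPY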
#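 Material: Y1- and CNG-channel-expressing HEK293 cells / Probe or stimulus: NPY 25 nM then isoproterenol 1 µM plus Ro 20-1724 25 µM / Doses: 3.6 µM single dose, DMSO 0.4% / Schedule: compound incubation 1 h at room temperature, readout 45 min post-stimulation / Signal: membrane potential fluorescence / Benchmarks: isoproterenol-only wells as full block versus NPY-plus-isoproterenol wells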
# Wee1 stabilizer = blocks degradation of human Wee1 kinase. P30291. HeLa Luc-Wee1K328M stability, luciferase luminescence; 100% = proteasome inhibitor MG132 effect. reporter increase, % at 5 µM. 220,000 tested, 1.2% active. AID 1321;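 active means activation above the mean of all tested compounds plus 3 SD, set per screening run, cut at about 8.8% in these data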;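 further: cells exposed to compound for 20 h before luminescence read; 0% = DMSO alone and 100% = MG132 at 30 µM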
# Target sequence (P30291 whole entry K328M): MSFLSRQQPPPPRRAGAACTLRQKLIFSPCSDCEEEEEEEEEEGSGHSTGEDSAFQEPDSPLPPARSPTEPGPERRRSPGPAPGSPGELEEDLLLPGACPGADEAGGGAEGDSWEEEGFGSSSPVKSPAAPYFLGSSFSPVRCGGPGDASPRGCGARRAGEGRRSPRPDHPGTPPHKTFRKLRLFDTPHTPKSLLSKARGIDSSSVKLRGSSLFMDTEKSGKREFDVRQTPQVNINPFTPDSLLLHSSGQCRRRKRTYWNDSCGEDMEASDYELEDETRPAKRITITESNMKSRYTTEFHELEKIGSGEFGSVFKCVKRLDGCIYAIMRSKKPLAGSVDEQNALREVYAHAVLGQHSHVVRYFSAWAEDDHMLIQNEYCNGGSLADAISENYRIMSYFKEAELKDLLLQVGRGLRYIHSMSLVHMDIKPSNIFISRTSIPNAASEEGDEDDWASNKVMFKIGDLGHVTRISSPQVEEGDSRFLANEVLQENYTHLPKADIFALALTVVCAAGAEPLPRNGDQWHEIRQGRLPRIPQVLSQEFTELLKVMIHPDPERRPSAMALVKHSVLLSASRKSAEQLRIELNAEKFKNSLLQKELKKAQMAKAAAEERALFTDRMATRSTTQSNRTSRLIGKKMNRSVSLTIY
# NPY-Y1 PAM-ag = potentiators or agonists of human neuropeptide Y receptor Y1. activation, % at 3.6 µM. AID 1304. P25929. 220,000 tested, 0.37% active. NPY-Y1 expressing cells, potentiator/agonist activation; in the data active means activation above about 33%, passing the limit was not always enough;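 further: cells stimulated with NPY at EC10 then isoproterenol at EC100; 0% = low agonist plus stimulus and 100% = saturating agonist plus stimulus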
# NPY-Y2 pot conf = confirmation of human NPY-Y2 receptor potentiators or agonists; shares compounds with NPY-Y2 PAM-ag; cell-based NPY-Y2 potentiator/agonist assay; activation, % at 3.6 µM; 450 tested, 20% active; AID 1539; in the data active means activation above about 33%
# NPY-Y1 potentiator = potentiates or activates NPY-Y1, counter-screen for NPY-Y2 hits | 450 tested, 20% active | AID 1651 | Y1 HEK293-CNG cells, membrane potential fluorescence | activation, % at 3.6 µM | shares compounds with NPY-Y2 PAM-ag; in the data active means activation above about 45%;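 further: cells stimulated with submaximal NPY then isoproterenol with phosphodiesterase inhibitor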
# NPY-Y1 ag 2 = human NPY-Y1 agonism as NPY-Y2 potentiator counter-screen. shares compounds with NPY-Y2 PAM-ag. AID 1702. activation, % at 3.6 µM. 450 tested, 37% active. HEK293 Y1-CNGC, membrane potential fluorescence;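 active means activation above the mean of DMSO-only control wells plus 3 SD, cut at about 18% in these data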;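 further: cells stimulated with 1 µM isoproterenol plus the PDE inhibitor Ro 20-1724; 0% = isoproterenol with DMSO and no NPY and 100% = 40 nM NPY; Y1 agonists lower the membrane potential dye signal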
# CNGC inhibitor = cyclic nucleotide gated channel inhibition as counter-screen. shares compounds with NPY-Y2 PAM-ag. HEK293-CNG parental, isoproterenol cAMP, membrane potential fluorescence. inhibition, % at 3.6 µM. 450 tested, 32% active. AID 1703;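 active means inhibition above the control-well mean plus 3 SD of those wells, cut at about 22% in these data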;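 further: 0% = DMSO with isoproterenol and 100% = DMSO without isoproterenol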
# NPY-Y2 ag 2 = NPY-Y2 agonism, counter-screen for Y2 potentiators. shares compounds with NPY-Y2 PAM-ag. HEK293 Y2/CNGC cells, membrane potential fluorescence, agonist mode. activation, % at 3.6 µM. 450 tested, 56% active;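 active means activation above the mean of solvent-only control wells plus 3 SD, cut at about 10% in these data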;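 further: cells stimulated by isoproterenol with no NPY added so direct agonism is tested; 0% = DMSO with isoproterenol alone and 100% = NPY at EC100 plus isoproterenol; agonism lowers probe fluorescence through less cAMP and CNG channel opening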
# Active calls of the source: *; / = no result given. Sampled rows, rich in hits. Any-hit rate of the full collection: about 3%.
SMILES,NPY Y2 blocker,Hsp70 act,NPY-Y2 PAM-ag,NPY-Y1 antag,Wee1 stabilizer,NPY-Y1 PAM-ag,NPY-Y2 pot conf,NPY-Y1 potentiator,NPY-Y1 ag 2,CNGC inhibitor,NPY-Y2 ag 2
CCNC(=O)NC(=O)CSc1ccccc1F,3.5,-0.3,-14.0,-0.9,-0.4,-1.3,/,/,/,/,/
NC(=O)C1CCN(CC(=O)Nc2cccc(C(=O)Nc3cccc(C(F)(F)F)c3)c2)CC1,-0.8,-0.3,41.4*,0.3,-1.7,32.7,-0.1,-2.4,-7.8,-2.4,-9.6
CC(C)c1ccc2c(c1)C(c1ccc(N3CCOCC3)cc1)=NNC(c1cccs1)=N2,4.2,-0.3,-16.8,-1.8,0.2,1.1,/,/,/,/,/
Cc1nn(Cc2ccc(Cl)cc2)c(C)c1NC(=O)CSc1n[nH]c(C)c1[N+](=O)[O-],0.7,-0.3,28.6*,-3.5,2.3,8.9,13.3,16.1,15.6,19.4,26.5*
Cc1ccc(C(=O)NCCc2cccc(Cl)c2)cc1[N+](=O)[O-],3.4,-0.2,2.6,3.5,4.8,-10.9,/,/,/,/,/
Cc1ccc(S(=O)(=O)NNC(=O)c2sc3nc(C)cc(C)c3c2-n2cccc2)cc1,2.9,-0.1,-15.4,4.3,-0.9,-20.7,/,/,/,/,/
NS(=O)(=O)c1ccc(N/N=C2/CCCCC2C2CCCCC2)c([N+](=O)[O-])c1 (stereo not given),-3.8,-0.2,39.1*,2.4,4.2,41.6,57.2*,61.2*,59.7*,40.9*,67.2*
COC(=O)c1ccc(CNC(=O)COC(=O)C2CC3C=CC2C3)cc1 (stereo not given),/,0.1,6.2,6.6,-0.4,9.4,/,/,/,/,/
CC(/C=N/NC(=O)c1ccncc1)=C\c1ccccc1,9.2,0.0,-12.2,-2.2,-0.2,7.7,/,/,/,/,/
Cc1cc(/C=C(\C#N)C(=O)O)c(C)n1CC1CCCO1 (stereo not given),/,0.0,-2.3,-0.5,2.4,-7.2,/,/,/,/,/
O=S(=O)(Nc1cccc2ccccc12)c1cccc2nonc12,/,/,62.9*,/,0.3,18.9,-0.9,5.9,-3.2,-2.6,-2.5
N#Cc1c(-c2ccc(F)cc2)cc(-c2ccccc2)nc1SCC(=O)NCC(=O)O,/,/,71.4*,/,-1.6,14.6,-7.3,-2.1,-5.2,-10.9,2.2
N#C/C(=N/Nc1ccc(OC(F)(F)F)cc1)C(N)=S,/,/,46.1*,/,3.0,26.9,12.5,0.9,-9.6,-2.3,23.4*
Cc1ccc(-c2csc(N(CCc3ccccc3)C(=O)COc3ccccc3)n2)cc1,0.6,-0.2,-6.2,-1.2,-0.1,-15.7,/,/,/,/,/
Cc1nn(-c2ccccc2)nc1C(=O)c1c(C)[nH]n(-c2ccccc2)c1=O,/,/,64.9*,/,-0.3,-21.5,-19.8,-12.8,-5.9,-12.8,-4.7
O=c1[nH]cc(COCC(F)CCl)c(=O)[nH]1 (stereo not given),/,/,93.1*,/,3.7,-5.6,-3.1,2.4,2.8,10.0,7.4
Cn1nc(-c2ccc(C(=O)NCC3CCCO3)cc2)c2ccccc2c1=O (stereo not given),-2.8,-0.6,-6.4,1.7,4.8,-7.3,/,/,/,/,/
c1ccc2c(N3CCCCC3)nc(N3CCOCC3)nc2c1,/,0.1,-6.5,4.0,-2.5,-12.7,/,/,/,/,/
COc1cc(NC(=O)COC(=O)c2n[nH]c3ccccc23)c(C)cc1[N+](=O)[O-],/,-0.3,-1.1,2.9,-0.3,-9.1,/,/,/,/,/
CCC(C)(C)NC(=O)C(Sc1ccccc1)c1ccccc1 (stereo not given),/,0.1,-18.1,10.0,-0.8,9.7,/,/,/,/,/
CC(C)(C)N(Cc1cc2ccccc2[nH]c1=O)C(=O)c1cccnc1,-0.7,-0.2,85.0*,-2.1,-3.1,13.8,-0.6,-0.2,0.0,1.0,0.6
COC(=O)c1ccccc1NC(=O)/C=C/c1ccco1,-3.1,1.3,32.8*,-7.5,-1.4,26.0,41.1*,50.3*,56.2*,35.3*,47.9*
CCCOc1ccc(CCC(=O)N/N=C/c2ccco2)cc1,/,/,99.9*,/,-0.6,8.3,2.0,3.0,-4.8,1.4,6.3
COc1ccc(/C=N/NC(=S)NC2CCS(=O)(=O)C2)cc1 (stereo not given),0.0,-0.2,-5.7,2.5,-2.1,10.0,/,/,/,/,/
CCOC(=O)N1CCN(c2ncnc3c2[nH]c2ccc(OC)cc23)CC1,2.6,-0.3,-14.2,6.2,0.8,-7.0,/,/,/,/,/
SMILES,NPY Y2 blocker,Hsp70 act,NPY-Y2 PAM-ag,NPY-Y1 antag,Wee1 stabilizer,NPY-Y1 PAM-ag,NPY-Y2 pot conf,NPY-Y1 potentiator,NPY-Y1 ag 2,CNGC inhibitor,NPY-Y2 ag 2
Cc1ccc(C)c(Nc2nc(N)c3ccccc3n2)c1,/,-0.1,36.4*,-0.4,2.1,21.0,63.5*,81.6*,43.7*,57.6*,55.5*
S=C1NCN(CCc2ccccc2)CN1,/,/,72.7*,/,-2.4,5.5,-1.1,-3.2,-4.6,2.8,5.2
Cn1c(N)c(C(=O)N/N=C/c2ccccc2)sc1=S,/,/,39.6*,/,-1.9,43.2,24.8,32.9,23.1*,33.4*,16.7*
O=C1c2cccc3cccc(c23)C(=O)N1CC1CCN(CC(O)COCc2ccc3c(c2)OCO3)CC1 (stereo not given),6.2,-0.3,49.8*,-3.9,-2.0,7.4,74.6*,89.7*,21.4*,18.2,64.8*
Cc1nn2c3c(cnc2c1-c1ccccc1)C(=O)CC(C)C3 (stereo not given),0.5,0.3,6.2,2.5,1.3,6.4,/,/,/,/,/
COCCN=c1scc(-c2ccco2)n1/N=C/c1ccc(O)c(O)c1O,/,0.0,22.4,4.0,0.9,26.4,/,/,/,/,/
CC(C)CC(NC(=O)c1ccc(Cl)cc1)C(=O)OCc1cc([N+](=O)[O-])cc2c1OCOC2 (stereo not given),1.8,-0.4,28.3*,-7.7,2.6,22.1,0.4,-2.1,-9.7,-3.2,18.1*
O=C(CCCOc1ccc(Cl)cc1Cl)N/N=C/c1ccccc1,4.5,-0.2,-31.5,16.1,0.7,-54.0,/,/,/,/,/
Cc1cc(C)nc(N/N=C/c2sccc2C)n1,/,0.1,-8.1,-2.8,2.6,-14.3,/,/,/,/,/
N#Cc1ccsc1NC(=O)c1ccc(Cl)c([N+](=O)[O-])c1,/,/,50.7*,/,0.6,-7.8,-8.3,-44.1,-33.0,-15.2,9.6
CCSc1nnc(NC(=O)C2CCCN(S(=O)(=O)c3cnc[nH]3)C2)s1 (stereo not given),2.4,-0.3,-0.2,6.1,-1.6,9.1,/,/,/,/,/
COCC(=O)Nc1ccc(Br)cc1C,/,-0.3,-4.4,3.7,-2.7,2.1,/,/,/,/,/
